Data on three compounds can be found in ChEMBL document CHEMBL3120133, “Discovery of a potent boronic acid derived inhibitor of the HCV RNA-dependent RNA polymerase” (J Med Chem, 2014).

In general, bioavailability refers to the share of a dose that reaches the circulation, judged against a reference dose that is usually intravenous. High values mean good availability, low ones poor availability. For orientation: EC50 means the concentration needed to bring the measured effect to its halfway point. By IC50 is commonly meant the concentration at which inhibition is half-maximal.

Molecules are shown by their SMILES. Calls of active or inactive are those of the source. The calls are words filed in the database; no cut-off is given here.

Series [1] in a line: Bioavailability in Sprague-Dawley rat at 1 mg/kg, iv and 5 mg/kg, po. As to conditions: in vivo. It is filed as ADME, organism-based.
In series [2] the test system is Hepatitis C virus. Briefly: Antiviral activity against wild type Hepatitis C virus genotype 1a harboring C316Y mutant infected in human HuH7 cells assessed as inhibition of viral replication after 48 hrs by luciferase reporter gene assay. The note with it: subtype 1a, Huh-7, 48 h. It is filed as functional, organism-based, Hepacivirus hominis. For orientation: In a reporter assay the amount or activity of a reporter protein is the signal.

Series [3] relates to Hepatitis C virus. Briefly: Antiviral activity against wild type Hepatitis C virus genotype 1a infected in human HuH7 cells assessed as inhibition of viral replication after 48 hrs by luciferase reporter gene assay. The series is classed as functional, organism-based, Hepacivirus hominis. The note with it: subtype 1a, Huh-7, 48 h. In a few lines:
(§1)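 Replicon-based readout (stable and transient replicon formats) in place of virus infection, with compound present for 2 days before EC50 determination.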

Series [4] deals with Hepatitis C virus. Briefly: Antiviral activity against wild type Hepatitis C virus genotype 1b harboring C316N mutant infected in human HuH7 cells assessed as inhibition of viral replication after 48 hrs by luciferase reporter gene assay. The series is classed as functional, organism-based, Hepacivirus hominis. The note with it: Huh-7, 48 h.
A short description of series [5]: Clearance in Sprague-Dawley rat at 1 mg/kg, iv and 5 mg/kg, po. It is filed as ADME, organism-based. As to conditions: in vivo.
Series [6] can be described thus: Inhibition of C-terminal 6xHis-tagged Hepatitis C virus genotype 1b BK NS5B Cdelta21 RNA dependent RNA polymerase L47Q/F101Y/[…] mutant after 30 mins in presence of [alpha-33P]. Details: species or system Hepatitis C virus (isolate BK).
Series [7] has as its system Hepatitis C virus. Briefly: Antiviral activity against wild type Hepatitis C virus genotype 1b infected in human HuH7 cells assessed as inhibition of viral replication after 48 hrs by luciferase reporter gene assay. The note with it: Huh-7, 48 h. It is filed as functional, organism-based, Hepacivirus hominis. A digest of the protocol: as §1
In series [8] the test system is Hepatitis C virus. Briefly: Antiviral activity against wild type Hepatitis C virus genotype 1b harboring S365T mutant infected in human HuH7 cells assessed as inhibition of viral replication after 72 hrs by Bright-glo luciferase reporter gene assay. It is filed as functional, organism-based, Hepacivirus hominis. As to conditions: Huh-7, 72 h.
The subject of series [9] is RNA-directed RNA polymerase (Hepacivirus hominis), O39930 [C316N]. Briefly: Binding affinity to Hepatitis C virus genotype 1b NS5B Cdelta21 RNA dependent RNA polymerase 316N mutant assessed as dissociation half life at 10 uM by LC-MS/MS analysis. As to conditions: Hepatitis C virus subtype 1b. A digest of the protocol: (§2)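 NS5B∆21 GT1b 316N (10 uM) saturated with 12uM inhibitor to pre-form the complex, then diluted 20-fold into 10 uM of the competing Palm II inhibitor to block rebinding. Bound compound was separated from free by rapid size-exclusion filtration over time, and both inhibitors were quantified by LC-MS. Off-rates were fitted to a single or two-phase exponential to give t1/2.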

Series [10] concerns the target RNA-directed RNA polymerase (Hepacivirus hominis, UniProt O39930, C316N). Briefly: Inhibition of Hepatitis C virus genotype 1b NS5B Cdelta21 RNA dependent RNA polymerase 316N mutant using biotinylated polyC:oligoG/[alpha-P33]-GTP as template/substrate preincubated for 15 mins followed by template/substrate addition by scintillation proximity assay. Also on record: species or system Hepatitis C virus subtype 1b. In a few lines:
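Isolated NS5B at 30 nM was preincubated with inhibitor for 15 min before reaction start. The IC50 was determined from the polymerase assay.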
Background: In a scintillation proximity assay essentially only radioactivity close to the scintillant gives light.

In series [11] the test system is Hepatitis C virus. Briefly: Antiviral activity against wild type Hepatitis C virus genotype 1b harboring C316F mutant infected in human HuH7 cells assessed as inhibition of viral replication after 72 hrs by Bright-glo luciferase reporter gene assay. The note with it: Huh-7, 72 h. The series is classed as functional, organism-based, Hepacivirus hominis.
The test system of series [12] is Hepatitis C virus. Briefly: Antiviral activity against wild type Hepatitis C virus genotype 1b harboring C316Y mutant infected in human HuH7 cells assessed as inhibition of viral replication after 72 hrs by Bright-glo luciferase reporter gene assay. The series is classed as functional, organism-based, Hepacivirus hominis. As to conditions: Huh-7, 72 h.
Series [13] relates to Hepatitis C virus (isolate BK). Briefly: Inhibition of C-terminal 6xHis-tagged Hepatitis C virus genotype 1b BK NS5B Cdelta21 RNA dependent RNA polymerase L47Q/F101Y/[…] mutant expressed in Escherichia coli BL21(DE3) using radiolabelled CTP/5'-A(8)CG-3' as substrate/template assessed as inhibition of pCpG dimer formation at 0.016 to 10 uM.
In series [14] the test system is RNA-directed RNA polymerase (Hepacivirus hominis), O39930 [C316N]. Briefly: Binding affinity to Hepatitis C virus genotype 1b NS5B Cdelta21 RNA dependent RNA polymerase 316N mutant assessed as dissociation half life at 0.6 uM by LC-MS/MS analysis. The note with it: Hepatitis C virus subtype 1b. In a few lines:
as §2

Chain of RNA-directed RNA polymerase (Hepacivirus hominis), O39930 [C316N] (O39930 entry or part of it C316N): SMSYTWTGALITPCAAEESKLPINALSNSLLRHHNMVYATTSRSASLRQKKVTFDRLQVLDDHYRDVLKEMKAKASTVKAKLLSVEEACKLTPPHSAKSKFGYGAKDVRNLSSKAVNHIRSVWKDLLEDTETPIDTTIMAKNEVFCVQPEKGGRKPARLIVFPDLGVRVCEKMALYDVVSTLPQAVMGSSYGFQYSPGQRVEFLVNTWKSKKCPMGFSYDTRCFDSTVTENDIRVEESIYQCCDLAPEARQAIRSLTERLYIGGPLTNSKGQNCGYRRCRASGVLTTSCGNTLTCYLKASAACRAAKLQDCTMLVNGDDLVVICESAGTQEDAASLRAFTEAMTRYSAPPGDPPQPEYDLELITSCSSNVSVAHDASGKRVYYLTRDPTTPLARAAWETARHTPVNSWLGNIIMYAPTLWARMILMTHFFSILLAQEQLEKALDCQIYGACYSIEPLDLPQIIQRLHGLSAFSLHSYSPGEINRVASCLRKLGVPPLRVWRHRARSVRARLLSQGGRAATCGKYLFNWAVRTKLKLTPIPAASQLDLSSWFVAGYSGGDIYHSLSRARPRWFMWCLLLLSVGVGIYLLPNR
Chain of RNA-directed RNA polymerase (O39930 entry or part of it C316N): as above

`CNC(=O)c1c(-c2ccc(F)cc2)oc2cc(N(Cc3ccc(B(O)O)cc3)S(C)(=O)=O)c(C3CC3)cc12` yielded a bioavailability in [1] below 3%. The EC50 in the series with Hepatitis C virus [2] worked out at 120 nM; in the series with Hepatitis C virus [3], 2.7 nM; in the series with Hepatitis C virus [4] it was 13 nM; in the series with Hepatitis C virus [7] it was 2.6 nM. The compound also gave a clearance in [5] of 36 mL/min/kg. In addition, the half-maximal inhibitory concentration (IC50) in series [6] is 32 nM.
Take `CNC(=O)c1c(-c2ccc(F)cc2)oc2cc(N(CCO)S(C)(=O)=O)c(C3CC3)cc12` [NESBUVIR]: the concentration for a half-maximal effect (EC50) amounted to 1300 nM in the series with Hepatitis C virus [8]; 1900 nM in the series with Hepatitis C virus [2]; 27 nM in the series on Hepatitis C virus [3]; 100 nM in the series on Hepatitis C virus [4]; 2500 nM in the series on Hepatitis C virus [11]; 420 nM in the series with Hepatitis C virus [12]. Also, the concentration for a half-maximal effect (EC50) in the series on Hepatitis C virus [7] is 18 nM. The T1/2 in series [9] was 1.7 h. For the same compound, the IC50 in series [10] was 160 nM; in series [6] it was 40 nM.
With `CNC(=O)c1c(-c2ccc(F)cc2)oc2cc(N(Cc3ccc(B(O)O)c(F)c3)S(C)(=O)=O)c(C3CC3)cc12`, the EC50 with Hepatitis C virus [8] came out at 4.2 nM; with Hepatitis C virus [2], 3.2 nM; with Hepatitis C virus [3], 3 nM; with Hepatitis C virus [4], 1.9 nM; with Hepatitis C virus [11], 3.8 nM; with Hepatitis C virus [12], 1.4 nM. For the same compound, the EC50 with Hepatitis C virus [7] is 1.7 nM. In [13], the inhibition result is “Active”. Besides, the IC50 came out at 130 nM in [10] and 50 nM in [6]. Moreover, the T1/2 in [14] came out at 4.3 h.
